Experimental data reported in ChEMBL document CHEMBL1142321, “Selection of a respiratory syncytial virus fusion inhibitor clinical candidate. 2. Discovery of a morpholinopropylaminobenzimidazole derivative (TMC353121)” (J Med Chem, 2008).
Converted amounts (≈) assume the structure as drawn. One block for each compound: values may come before it.

Columns and labels:
[1] = test system: Respiratory syncytial virus; assay: Inhibition of RSV by MTT assay; type: functional, organism-based; conditions: human respiratory syncytial virus
Outline: (§1)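 HeLaM epithelial-like cells infected with RSV with or without a range of compound concentrations; viability read by MTT after 1 week incubation. OD measured spectrophotometrically and pEC50 derived. Virus, cell and cytotoxicity controls on every plate, reference compounds in every test; runs failing control criteria rejected.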

[2] = Cytotoxicity against human HeLaM cells by MTT assay; type: functional, M-HeLa
[3] = Half life in Sprague-Dawley rat lung; type: ADME, organism-based
[4] = test system: Respiratory syncytial virus; assay: Antiviral activity against RSV R2LO replication in HeLa cells; type: functional, organism-based; conditions: for EC50: human respiratory syncytial virus, HeLa; outline: as §1
[5] = test system: Respiratory syncytial virus; assay: Antiviral activity against RSV R6LO replication in HeLa cells; type: functional, organism-based; conditions: for EC50: human respiratory syncytial virus, HeLa; outline: as §1
[6] = test system: Respiratory syncytial virus; assay: Antiviral activity in RSV infected cotton rat model assessed as log reduction of viral titer at 0.25 mg/mL by aerosol administration 1 hr prior to viral challenge; type: functional
Outline: (§2)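 Single aerosol from an ultrasonic nebulizer for 1 h, given 1 h before RSV challenge; dose stated as drug concentration in the nebulizer reservoir. BALF collected by lung flushing with physiological water 4 days after challenge. Virus titre measured by plaque titration; log reduction calculated against untreated control animals.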

[7] = test system: Respiratory syncytial virus; assay: Antiviral activity in RSV infected cotton rat model assessed as log reduction of viral titer at 1.25 mg/mL by aerosol administration 1 hr prior to viral challenge; type: functional; outline: as §2
[8] = test system: Respiratory syncytial virus; assay: Antiviral activity in RSV infected cotton rat model assessed as log reduction of viral titer at 5 mg/mL by aerosol administration 1 hr prior to viral challenge; type: functional; outline: as §2
[9] = test system: Respiratory syncytial virus; assay: Antiviral activity in RSV infected cotton rat model assessed as log reduction of viral titer at 20 mg/mL by aerosol administration 1 hr prior to viral challenge; type: functional; outline: as §2
[10] = test system: Respiratory syncytial virus; assay: Antiviral activity in RSV infected cotton rat model assessed as log reduction of viral titer at 10 mg/kg, iv after 24 hrs of viral challenge; type: functional
Outline: (§3)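 Cotton rats received a single iv dose at set times before (minus) or after (plus) RSV challenge. Day 4 after challenge, lungs flushed with physiological water and BALF virus titre measured by plaque titration. Log reduction calculated against untreated controls.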

[11] = test system: Respiratory syncytial virus; assay: Antiviral activity in RSV infected cotton rat model assessed as log reduction of viral titer at 10 mg/kg, po 2 hrs prior to viral challenge; type: functional
Outline: (§4)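 Cotton rats dosed once orally by gavage 2 h before RSV challenge. BALF obtained by lung lavage with physiological water 4 days after challenge, virus titred by plaque assay. Log reduction expressed versus untreated control animals.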

[12] = test system: Respiratory syncytial virus; assay: Antiviral activity in RSV infected cotton rat model assessed as log reduction of viral titer at 40 mg/kg, po 2 hrs prior to viral challenge; type: functional; outline: as §4
[13] = AUC (0 to infinity) in Sprague-Dawley rat plasma at 2 mg/kg, iv; type: ADME, organism-based; design: time infinity, dose 2 mg/kg, route intravenous
[14] = Plasma clearance in Sprague-Dawley rat at 2 mg/kg, iv; type: ADME, organism-based; design: dose 2 mg/kg, route intravenous
[15] = Volume of distribution in Sprague-Dawley rat plasma at 2 mg/kg, iv; type: ADME, organism-based; design: dose 2 mg/kg, route intravenous
[16] = Half life in Sprague-Dawley rat plasma at 2 mg/kg, iv; type: ADME, organism-based; design: dose 2 mg/kg, route intravenous
[17] = Cmax in Sprague-Dawley rat plasma at 10 mg/kg, po; type: ADME, organism-based; design: dose 10 mg/kg, route oral
[18] = AUC (0 to infinity) in Sprague-Dawley rat plasma at 10 mg/kg, po; type: ADME, organism-based; design: time infinity, dose 10 mg/kg, route oral
[19] = Absolute bioavailability in Sprague-Dawley rat plasma at 10 mg/kg, po; type: ADME, organism-based
[20] = test system: Respiratory syncytial virus; assay: Antiviral activity against RSV LO replication in HeLa cells; type: functional, organism-based; outline: as §1
[21] = test system: Respiratory syncytial virus; assay: Antiviral activity against RSV Cl11 replication in HeLa cells; type: functional, organism-based; conditions: for EC50: human respiratory syncytial virus, HeLa; outline: as §1
[22] = test system: Respiratory syncytial virus; assay: Antiviral activity against RSV CI57 replication in HeLa cells; type: functional, organism-based; conditions: for EC50: human respiratory syncytial virus, HeLa; outline: as §1
[23] = test system: Respiratory syncytial virus; assay: Antiviral activity against RSV CI41 replication in HeLa cells; type: functional, organism-based; conditions: for EC50: human respiratory syncytial virus, HeLa; outline: as §1
[24] = test system: Respiratory syncytial virus; assay: Antiviral activity against RSV CI42 replication in HeLa cells; type: functional, organism-based; conditions: for EC50: human respiratory syncytial virus, HeLa; outline: as §1
[25] = test system: Respiratory syncytial virus; assay: Antiviral activity against RSV R1LO replication in HeLa cells; type: functional, organism-based; conditions: for EC50: human respiratory syncytial virus, HeLa; outline: as §1
[26] = test system: Respiratory syncytial virus; assay: Antiviral activity in RSV infected cotton rat model assessed as log reduction of viral titer at 2 mg/kg, iv 5 mins prior to viral challenge; type: functional; outline: as §3
[27] = test system: Respiratory syncytial virus; assay: Antiviral activity in RSV infected cotton rat model assessed as log reduction of viral titer at 10 mg/kg, iv 96 hrs prior to viral challenge; type: functional; outline: as §3
[28] = test system: Respiratory syncytial virus; assay: Antiviral activity in RSV infected cotton rat model assessed as log reduction of viral titer at 10 mg/kg, iv 72 hrs prior to viral challenge; type: functional; outline: as §3
[29] = test system: Respiratory syncytial virus; assay: Antiviral activity in RSV infected cotton rat model assessed as log reduction of viral titer at 10 mg/kg, iv 48 hrs prior to viral challenge; type: functional; outline: as §3
[30] = test system: Respiratory syncytial virus; assay: Antiviral activity in RSV infected cotton rat model assessed as log reduction of viral titer at 10 mg/kg, iv 24 hrs prior to viral challenge; type: functional; outline: as §3
[31] = test system: Respiratory syncytial virus; assay: Antiviral activity in RSV infected cotton rat model assessed as log reduction of viral titer at 10 mg/kg, iv 4 hrs prior to viral challenge; type: functional; outline: as §3
[32] = test system: Respiratory syncytial virus; assay: Antiviral activity in RSV infected cotton rat model assessed as log reduction of viral titer at 10 mg/kg, iv 1 hrs prior to viral challenge; type: functional; outline: as §3
[33] = test system: Respiratory syncytial virus; assay: Antiviral activity in RSV infected cotton rat model assessed as log reduction of viral titer at 10 mg/kg, iv 5 mins prior to viral challenge; type: functional; outline: as §3
[34] = test system: Respiratory syncytial virus; assay: Antiviral activity in RSV infected cotton rat model assessed as log reduction of viral titer at 10 mg/kg, iv after 3 hrs of viral challenge; type: functional; outline: as §3

SMILES: Cc1ccc(O)c(Cn2c(NC3CCN(C)CC3)nc3ccc(C(O)c4ccccc4)cc32)n1 (stereo not drawn)
EC50 [1]: 158 nM
pCC50 [2]: <4

SMILES: Cc1cc(C)cc(N(CCO)Cc2ccc3nc(NC4CCN(C)CC4)n(Cc4nc(C)ccc4O)c3c2)c1
EC50 [1]: 0.398 nM
pCC50 [2]: 4.4

SMILES: Cc1cccc(N(CCO)Cc2ccc3nc(NCCCN4CCOCC4)n(Cc4nc(C)ccc4O)c3c2)c1
EC50 [1]: 0.501 nM
pCC50 [2]: 5

half-life [3]: 19.6 h
SMILES: Cc1cc(C)cc(N(CCO)Cc2ccc3nc(NCCCN4CCOCC4)n(Cc4nc(C)ccc4O)c3c2)c1
EC50 [1]: 0.501 nM
pCC50 [2]: 4.4

SMILES: Cc1cc(C)cc(NCc2ccc3nc(NCC(O)CO)n(Cc4nc(C)ccc4O)c3c2)c1 (stereo not drawn)
EC50 [1]: 31.6 nM
pCC50 [2]: 4.3

half-life [3]: 84.9 h
SMILES: Cc1cc(C)cc(NCc2ccc3nc(NC4CCN(CCO)CC4)n(Cc4nc(C)ccc4O)c3c2)c1
EC50 [1]: 1.58 nM
pCC50 [2]: 4.5

SMILES: Cc1cccc(/C=C/c2ccc3nc(NC4CCN(C)CC4)n(Cc4nc(C)ccc4O)c3c2)c1
EC50 [1]: 501 nM
pCC50 [2]: 5.6

SMILES: Cc1ccc(O)c(Cn2c(NC3CCN(C)CC3)nc3ccc(CN(C)c4ccccc4)cc32)n1
EC50 [1]: 39.8 nM
pCC50 [2]: 5.2

half-life [3]: 20.1 h
SMILES: Cc1ccc(O)c(Cn2c(NCCCN3CCOCC3)nc3ccc(CNc4ccccc4CCO)cc32)n1
EC50 [1]: 0.794 nM
pCC50 [2]: 4.7

pEC90 [4]: <4
EC50 ([4]; read-out: EC50): 280 ng/mL
EC50 ([4]; read-out: Log EC50 (converted)): 501 nM
pEC90 [5]: <6.7
EC50 ([5]; read-out: EC50): 0.04 ng/mL
EC50 ([5]; read-out: Log EC50 (converted)): 0.0794 nM
AUC(0-inf) [13]: 354 ng·h/mL
clearance [14]: 90 mL/min/kg
Vd [15]: 79.3 L/kg
half-life [16]: 10.3 h
Cmax [17]: 47.3 ng/mL
AUC(0-inf) [18]: 246 ng·h/mL
bioavailability [19]: 14%
half-life [3]: 25.1 h
pEC90 [20]: 9.6
EC50 ([20]; human respiratory syncytial virus, HeLa): 0.07 ng/mL (≈ 0.000125 µM)
pEC90 [21]: 10
EC50 ([21]; read-out: EC50): 0.03 ng/mL
EC50 ([21]; read-out: Log EC50 (converted)): 0.0501 nM
pEC90 [22]: 9.8
EC50 ([22]; read-out: EC50): 0.04 ng/mL
EC50 ([22]; read-out: Log EC50 (converted)): 0.0794 nM
pEC90 [23]: 10.1
EC50 ([23]; read-out: EC50): 0.02 ng/mL
EC50 ([23]; read-out: Log EC50 (converted)): 0.0316 nM
pEC90 [24]: 10.1
EC50 ([24]; read-out: EC50): 0.02 ng/mL
EC50 ([24]; read-out: Log EC50 (converted)): 0.0316 nM
pEC90 [25]: 7.5
EC50 ([25]; read-out: EC50): 7.03 ng/mL
EC50 ([25]; read-out: Log EC50 (converted)): 12.6 nM
SMILES: Cc1ccc(CCCO)c(NCc2ccc3nc(NCCCN4CCOCC4)n(Cc4nc(C)ccc4O)c3c2)c1
Activity [6]: 0.6
Activity [7]: 1
Activity [8]: 1.5
Activity [9]: 1.6
Activity [10]: 0.2
Activity [11]: 0.4
Activity [12]: 0.8
pCC50 [2]: 5.1
CC50 ([2]; Homo sapiens, M-HeLa): 4440 ng/mL (≈ 7.94 µM)
Activity [26]: 0.4
Activity [27]: 0.2
Activity [28]: 0.4
Activity [29]: 0.3
Activity [30]: 0.5
Activity [31]: 0.9
Activity [32]: 0.9
Activity [33]: 1.2
Activity [34]: 0.5

SMILES: Cc1cccc(NCc2ccc3nc(NCCCN4CCOCC4)n(Cc4nc(C)ccc4O)c3c2)c1
EC50 [1]: 2.51 nM
pCC50 [2]: 4.9

SMILES: Cc1cccc(/C=C/c2ccc3nc(NC4CCN(CCN)CC4)n(Cc4nc(C)ccc4O)c3c2)c1
EC50 [1]: 3.16 nM
pCC50 [2]: 5.1

half-life [3]: 67.7 h
SMILES: Cc1cccc(NCc2ccc3nc(NC4CCN(CCO)CC4)n(Cc4nc(C)ccc4O)c3c2)c1
EC50 [1]: 1.58 nM
pCC50 [2]: 4.4

SMILES: Cc1cccc(CCc2ccc3nc(NC4CCN(CCN)CC4)n(Cc4nc(C)ccc4O)c3c2)c1
EC50 [1]: 1 nM
pCC50 [2]: 4.9

SMILES: Cc1ccc(O)c(Cn2c(NC3CCN(C)CC3)nc3ccc(CNc4ccccc4)cc32)n1
EC50 [1]: 15.8 nM
pCC50 [2]: 4.5

SMILES: Cc1cccc(NCc2ccc3nc(NC4CCN(C)CC4)n(Cc4nc(C)ccc4O)c3c2)c1
EC50 [1]: 5.01 nM
pCC50 [2]: 4.7
